IMP-1 inhibitor: inhibitors of Pseudomonas aeruginosa IMP-1 metallo-beta-lactamase; purified IMP-1, nitrocefin hydrolysis, epi-absorbance fluorescence; inhibition, % at 5.6 µM; 0.45% of 290,000 active;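 active means inhibition above the mean plus 3 SD of all compounds in the same screening run, cut at about 4.5% in these data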
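Material – recombinant IMP-1 enzyme, purified · Amount – IMP-1 0.2 nM before substrate addition · Medium – HEPES buffer pH 7.1 with ZnSO4 and Brij 35 · Timing – 25 °C, 15 min preincubation, 25 min reaction · Measured by – plate fluorescence quenching by hydrolysis product, ex 480/em 530 nm · Read-out – percent enzyme inhibition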
VIM-2 inhibitor: inhibitors of Pseudomonas aeruginosa VIM-2 metallo-beta-lactamase; 0.89% of 290,000 active; purified VIM-2, nitrocefin hydrolysis, epi-absorbance fluorescence; inhibition, % at 5.6 µM;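 active means inhibition above the mean of all tested compounds plus 3 SD, cutoff set per screening run, cut at about 7.5% in these data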;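 further: red hydrolysis product quenches plate fluorescence so inhibitors raise well fluorescence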
PLCb3 inh: PLC-beta3 (human) inhibition, primary screen. Purified PLC-beta3, fluorogenic substrate, fluorescence. inhibition, % at 12.2 µM. Q01970. 0.18% of 370,000 active
PLC-gamma1 inh: blocks human PLC-gamma1 enzyme activity | purified PLC-gamma1, fluorogenic substrate, fluorescence | P19174 | 0.84% of 370,000 active | AID 720700 | inhibition, % at 12.2 µM; in the data active means inhibition above about 9.5%
PvdQ inh: blocks Pseudomonas aeruginosa PvdQ acylase activity; AID 488965; purified PvdQ acylase, fluorescence plate reader; inhibition, % at 10 µM; 0.063% of 340,000 active; in the data active means inhibition above about 30%, passing the limit was not always enough
PLCgamma1 ctr: counter-screen for PLC-beta3 inhibitors: inhibitors of human PLC-gamma1 | shares compounds with PLC-gamma1 inh | purified PLC-gamma1, fluorogenic substrate, fluorescence | inhibition, % at 12.3 µM | 3.1% of 3,300 active | AID 743258; in the data active means inhibition above about 9.5%
PLCb3 confirm: human PLC-beta3 inhibition, confirmation; shares compounds with PLC-gamma1 inh; 1% of 3,300 active; inhibition, % at 12.3 µM; purified PLC-beta3, fluorogenic substrate fluorescence
Each line names hits and unclear results; the compound was inactive in the other large screens (follow-up assays come after a bar, where shown). A selection: hits, their analogues and other compounds. The true share with any hit is near 2%. Unless noted, no stated cut-off is given here; in the data, active means inhibition above about 11%; inactive means the rest.

CCC(C)[C@H](NC(=O)[C@@H]1Cc2ccccc2CN1)C(=O)NCc1ccc(C)cc1 (stereo partly specified)	PLC-gamma1 inh 9.8 (no result: IMP-1 inhibitor, VIM-2 inhibitor, PvdQ inh) | PLCgamma1 ctr inactive | PLCb3 confirm inactive
O=C(Nc1ccc2c(c1)OCO2)O[C@@H]1CC[C@@]23CCCN2C(=O)CCC[C@H]3C1	none (no result: IMP-1 inhibitor, VIM-2 inhibitor, PvdQ inh)
CC(COc1ccccc1)CN1CCC(C(O)(c2ccccc2)c2ccccc2)CC1 (stereo unspecified)	none (no result: IMP-1 inhibitor, VIM-2 inhibitor, PvdQ inh)
CN(Cc1nc(-c2ccncc2)no1)S(=O)(=O)c1ccccc1	none
C=CCN1[C@H](C#N)[C@@H](c2ccc(C#Cc3cccc(OC)c3)cc2)[C@H]1CO	none (no result: IMP-1 inhibitor, VIM-2 inhibitor, PvdQ inh)
O=C([C@@H]1C[C@H]1c1ccccc1)N1CC[C@H]2[C@H](CCCN2Cc2ccc(F)cc2)C1	none (no result: IMP-1 inhibitor, VIM-2 inhibitor, PvdQ inh)
O=C(Nc1cccc2c1CCCC2)c1cccc(F)c1	none
C=C(C)C(=O)Nc1cccc(C2=NOC3(C2)C[C@H](C(N)=O)N(C(=O)/C=C/C)C3)c1 (stereo partly specified)	PLC-gamma1 inh 12 (no result: IMP-1 inhibitor, VIM-2 inhibitor) | PLCgamma1 ctr inactive | PLCb3 confirm inactive
O=C(O)c1cccc(-n2cccc2/C=C2/SC(=O)N(CC(=O)N3CCCC3)C2=O)c1	none
COC(CNC(=O)[C@H](Cc1ccccc1)NC1(C(=O)NC2CCCCC2)CCCC1)OC	PLC-gamma1 inh 9.8 (no result: IMP-1 inhibitor, VIM-2 inhibitor, PvdQ inh) | PLCgamma1 ctr inactive | PLCb3 confirm inactive
Cc1cccc(NC(=O)CSc2nnc(SCc3ccc(Cl)cc3)s2)c1	none (no result: IMP-1 inhibitor, VIM-2 inhibitor, PvdQ inh)
COCCCNC(=O)C1CC(=O)N(CCc2ccc(OC)c(OC)c2)C1 (stereo unspecified)	PLC-gamma1 inh 14 | PLCgamma1 ctr inactive | PLCb3 confirm inactive
COC(=O)C1CN(Cc2ccccc2)CCS(=O)(=O)N1Cc1cn(Cc2ccc(F)cc2)nn1 (stereo unspecified)	none (no result: IMP-1 inhibitor, VIM-2 inhibitor, PvdQ inh)
CCOC(=O)CSc1cc(=O)n(CC)c2ccccc12	PLC-gamma1 inh 10 | PLCgamma1 ctr inactive | PLCb3 confirm inactive
CCOC(=O)N1CCN(S(=O)(=O)N2CCCC(C(=O)NCCc3ccc(OCC)c(OCC)c3)C2)CC1 (stereo unspecified)	PLC-gamma1 inh 12 | PLCgamma1 ctr inactive | PLCb3 confirm inactive
CCN(CC)C(=O)C1=C(C)N(CCCN2CCCC2=O)C(=O)C(CC(=O)NCCCCc2ccccc2)C1 (stereo unspecified)	PLC-gamma1 inh 9.8 (no result: IMP-1 inhibitor, VIM-2 inhibitor, PvdQ inh) | PLCgamma1 ctr inactive | PLCb3 confirm inactive
CN(CCOC(=O)c1cc2ccccc2o1)C1CN(Cc2cn(Cc3ccccc3C(F)(F)F)nn2)S(=O)(=O)C1 (stereo unspecified)	none (no result: IMP-1 inhibitor, VIM-2 inhibitor, PvdQ inh)
Cc1ccc(-c2cc(N)n(-c3ccc(F)cc3)n2)cc1	PLC-gamma1 inh 13 | PLCgamma1 ctr inactive | PLCb3 confirm inactive
Cn1c(CSCc2ccccc2Cl)nnc1SCC(=O)Nc1nccs1	PLC-gamma1 inh 15 | PLCgamma1 ctr inactive | PLCb3 confirm inactive
CCOc1cc(/C=N/Nc2nn3cnnc3c3ccccc23)ccc1O	none
CC(=O)c1ccccc1OC(=O)CCN1C(=O)C2C3C=CC(C4CC34)C2C1=O (stereo unspecified)	PLC-gamma1 inh 10 | PLCgamma1 ctr inactive | PLCb3 confirm inactive
CC(=O)c1ccc(N2CCN(S(=O)(=O)c3cccc4nsnc34)CC2)cc1	PLC-gamma1 inh 10 | PLCgamma1 ctr inactive | PLCb3 confirm inactive
Cc1ccc(O)c(-c2cc(C(=O)Nc3cccnc3)[nH]n2)c1	PLC-gamma1 inh 11 | PLCgamma1 ctr inactive | PLCb3 confirm inactive
N#Cc1cc(F)cc(OC[C@@H](O)CN2CCC(C(O)(c3ccccc3)c3ccccc3)CC2)c1	none (no result: IMP-1 inhibitor, VIM-2 inhibitor, PvdQ inh)
C[C@@H]1CCC[C@@]2(O[C@@H](CCO)C[C@H](O)[C@H]2O)O1	PLC-gamma1 inh 12 (no result: IMP-1 inhibitor, VIM-2 inhibitor) | PLCgamma1 ctr inactive | PLCb3 confirm inactive
O=C(O)c1ccccc1NS(=O)(=O)c1ccc(NNC(=S)Nc2ccc(OC(F)F)cc2)c([N+](=O)[O-])c1	PLC-gamma1 inh 14 | PLCgamma1 ctr 17 | PLCb3 confirm inactive
Cc1ccc(NC(=O)c2cccc3c2-c2ccccc2C3=O)c(C)c1	none (no result: IMP-1 inhibitor, VIM-2 inhibitor, PvdQ inh)
O=S1(=O)C=CCN1Cc1cn(Cc2ccccc2)nn1	none (no result: IMP-1 inhibitor, VIM-2 inhibitor, PvdQ inh)
